The target in one data set is MET (Homo sapiens, UniProt P08581, DEL964-1010). Description: MET phosphorylation in Hs 746T tumors in vivo. Details: species or system mice. The settings on record: Hs 746T model; single dose of 100 mg/kg.
The target in another data set is VEGFR2 (Homo sapiens, UniProt P35968). Kind of data set: Inhibition of receptor phosphorylation, ELISA, HUVEC/VEGF165. Format: cell-based. Particulars: Cellular IC50 ± SD, VEGFR2 autophosphorylation, serum-free. A general note: ELISA stands for enzyme-linked immunosorbent assay.
Data set [1] in a line: Plasma protein binding, rapid equilibrium dialysis. Format: in vitro ADME. The settings on record: mouse. The essentials:
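Rapid equilibrium dialysis against PBS at 10 μmol/L test compound, 16 h incubation, in triplicate.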

Data set [2] concerns primary human CD14+ monocyte-derived M2 macrophages. Kind of data set: Macrophage M2 to M1 repolarization. The data set is classed as cell-based. Particulars: 2, 4, and 6 μmol/L XL092 for 7 days; 5 donors. The procedure, abridged: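 CD14+ monocytes (1.0 × 10^6 cells/mL) differentiated 6 days into M2 macrophages, then cryopreserved. Thawed cells seeded at 2.0 × 10^5/well in M2 differentiation medium and exposed to 2, 4 or 6 μmol/L for 7 days at 37°C, 5% CO2, with medium and compound renewed on day 4; triplicate per donor, 5 donors. After Fc block, stained with anti-CD163 and 7-AAD. Viable CD163−/CD163+ ratio expressed as fold change versus DMSO.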

For the next data set, the target named is T1, MER (Homo sapiens, UniProt Q12866).
T1 sequence (Q12866 21-999): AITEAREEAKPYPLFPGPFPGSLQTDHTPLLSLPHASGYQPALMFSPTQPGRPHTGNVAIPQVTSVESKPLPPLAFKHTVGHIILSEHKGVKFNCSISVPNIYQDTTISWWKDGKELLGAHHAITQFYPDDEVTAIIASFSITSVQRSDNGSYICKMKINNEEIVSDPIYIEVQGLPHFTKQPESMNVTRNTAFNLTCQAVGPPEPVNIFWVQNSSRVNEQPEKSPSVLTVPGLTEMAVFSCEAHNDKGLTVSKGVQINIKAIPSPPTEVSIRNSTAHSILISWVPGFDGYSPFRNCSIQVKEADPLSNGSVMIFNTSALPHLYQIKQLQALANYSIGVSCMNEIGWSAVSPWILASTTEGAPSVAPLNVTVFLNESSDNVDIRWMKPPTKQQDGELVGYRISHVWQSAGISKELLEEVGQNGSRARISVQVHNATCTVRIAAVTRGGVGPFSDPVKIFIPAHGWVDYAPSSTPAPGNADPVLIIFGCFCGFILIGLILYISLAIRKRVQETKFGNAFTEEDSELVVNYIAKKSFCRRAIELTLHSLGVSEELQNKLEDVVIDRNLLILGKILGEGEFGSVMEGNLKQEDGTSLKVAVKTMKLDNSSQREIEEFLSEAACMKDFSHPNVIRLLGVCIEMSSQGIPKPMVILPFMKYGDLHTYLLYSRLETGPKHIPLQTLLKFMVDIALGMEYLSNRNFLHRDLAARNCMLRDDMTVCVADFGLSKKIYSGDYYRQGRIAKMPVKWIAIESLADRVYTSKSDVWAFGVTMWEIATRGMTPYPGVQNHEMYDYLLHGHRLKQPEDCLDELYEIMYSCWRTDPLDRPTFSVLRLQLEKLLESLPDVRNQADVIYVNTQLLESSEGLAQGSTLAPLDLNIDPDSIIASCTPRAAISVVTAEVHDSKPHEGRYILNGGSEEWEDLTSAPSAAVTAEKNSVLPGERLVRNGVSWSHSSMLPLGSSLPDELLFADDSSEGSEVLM
Kind of data set: Inhibition of receptor phosphorylation, ELISA, MERTK-transfected 293A cells. The data set is classed as cell-based.

The next data set has as its system SNU-5 tumors. Kind of data set: SNU-5 xenograft tumor growth. Format: in vivo, mice. Particulars: 14 days, oral. The procedure, abridged: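 Human tumour cells inoculated into the rear flank. Mice randomised at mean volumes of ~200 mm3 (Hs 746T), ~120 mm3 (MDA-MB-231), ~100 mm3 (NCI-H441) or ~90 mm3 (SNU-5). Oral gavage once daily with test compound or vehicle. Tumour volume and body weight measured at least twice weekly. […], using mean volumes at extraction and dosing start.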

A further data set concerns the target T2, TYRO3 (Homo sapiens, UniProt Q06418).
T2 sequence (Q06418 41-890): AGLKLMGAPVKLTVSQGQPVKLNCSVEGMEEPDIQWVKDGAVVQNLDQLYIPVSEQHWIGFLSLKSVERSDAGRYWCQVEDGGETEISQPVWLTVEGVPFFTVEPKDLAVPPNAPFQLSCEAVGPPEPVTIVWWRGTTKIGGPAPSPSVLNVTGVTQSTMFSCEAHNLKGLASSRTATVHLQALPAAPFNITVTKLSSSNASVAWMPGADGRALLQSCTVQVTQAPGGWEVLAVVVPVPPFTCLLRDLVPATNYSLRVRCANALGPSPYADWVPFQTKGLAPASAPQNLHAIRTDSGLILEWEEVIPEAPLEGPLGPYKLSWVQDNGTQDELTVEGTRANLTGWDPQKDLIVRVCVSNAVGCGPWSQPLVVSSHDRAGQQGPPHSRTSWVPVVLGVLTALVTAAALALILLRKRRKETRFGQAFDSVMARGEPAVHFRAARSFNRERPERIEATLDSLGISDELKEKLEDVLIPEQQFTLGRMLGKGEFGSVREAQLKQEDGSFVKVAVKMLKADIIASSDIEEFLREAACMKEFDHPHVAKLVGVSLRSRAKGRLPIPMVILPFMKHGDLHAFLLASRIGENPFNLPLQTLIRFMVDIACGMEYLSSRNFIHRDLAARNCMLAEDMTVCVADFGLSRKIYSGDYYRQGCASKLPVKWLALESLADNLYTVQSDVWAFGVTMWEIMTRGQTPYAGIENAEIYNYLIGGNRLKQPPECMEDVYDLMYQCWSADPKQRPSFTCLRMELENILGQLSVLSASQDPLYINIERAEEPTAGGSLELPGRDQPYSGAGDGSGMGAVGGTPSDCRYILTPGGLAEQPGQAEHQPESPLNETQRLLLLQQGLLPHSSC
Description: Inhibition of receptor phosphorylation, ELISA, TYRO3-transfected 293A cells. The data set is classed as cell-based. The essentials: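 293A cells transfected with TYRO3 were serum-starved 3–24 h, then incubated 1 h in serum-free medium with serially diluted test compound. Receptor phosphorylation quantified by ELISA to derive IC50.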

Chain of VEGFR2 (P35968 20-1356): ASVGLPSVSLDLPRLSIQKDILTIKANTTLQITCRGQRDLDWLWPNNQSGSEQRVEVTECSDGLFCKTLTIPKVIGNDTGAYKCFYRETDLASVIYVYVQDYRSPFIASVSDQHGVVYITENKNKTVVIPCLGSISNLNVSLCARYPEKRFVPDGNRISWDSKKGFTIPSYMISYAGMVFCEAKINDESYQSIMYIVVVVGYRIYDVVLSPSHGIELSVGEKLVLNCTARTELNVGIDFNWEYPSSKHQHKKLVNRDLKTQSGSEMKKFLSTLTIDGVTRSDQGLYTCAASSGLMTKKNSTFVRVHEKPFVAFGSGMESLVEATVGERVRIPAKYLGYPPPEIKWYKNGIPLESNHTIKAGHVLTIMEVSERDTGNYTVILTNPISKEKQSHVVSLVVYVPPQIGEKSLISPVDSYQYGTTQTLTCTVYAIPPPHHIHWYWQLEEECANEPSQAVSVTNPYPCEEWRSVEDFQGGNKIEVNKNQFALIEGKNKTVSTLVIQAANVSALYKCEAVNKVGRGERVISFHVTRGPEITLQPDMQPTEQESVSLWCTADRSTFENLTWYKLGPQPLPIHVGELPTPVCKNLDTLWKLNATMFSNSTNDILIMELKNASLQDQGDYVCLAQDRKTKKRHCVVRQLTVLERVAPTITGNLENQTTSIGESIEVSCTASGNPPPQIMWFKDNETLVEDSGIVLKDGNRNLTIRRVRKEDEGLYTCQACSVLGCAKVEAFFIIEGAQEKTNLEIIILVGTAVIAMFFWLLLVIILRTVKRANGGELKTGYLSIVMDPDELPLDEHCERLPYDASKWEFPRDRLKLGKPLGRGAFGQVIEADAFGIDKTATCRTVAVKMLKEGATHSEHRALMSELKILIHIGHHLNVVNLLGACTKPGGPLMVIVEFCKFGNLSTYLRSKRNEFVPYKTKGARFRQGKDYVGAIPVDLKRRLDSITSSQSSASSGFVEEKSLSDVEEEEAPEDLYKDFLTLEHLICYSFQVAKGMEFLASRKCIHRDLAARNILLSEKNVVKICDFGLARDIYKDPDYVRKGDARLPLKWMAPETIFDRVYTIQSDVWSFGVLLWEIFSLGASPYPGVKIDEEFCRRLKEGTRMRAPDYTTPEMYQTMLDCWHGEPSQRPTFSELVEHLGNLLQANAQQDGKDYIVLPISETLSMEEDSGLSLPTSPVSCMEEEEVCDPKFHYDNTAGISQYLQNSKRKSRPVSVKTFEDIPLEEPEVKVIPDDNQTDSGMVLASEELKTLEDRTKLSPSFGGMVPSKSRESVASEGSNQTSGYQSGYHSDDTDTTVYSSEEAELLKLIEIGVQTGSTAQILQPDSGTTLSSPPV

Turning to `CNC(=O)c1cc2c(Oc3ccc(NC(=O)C4(C(=O)Nc5ccc(F)cc5)CC4)cc3)ccnc2cc1OC` [XL092], on MET, the “duration of inhibition of MET phosphorylation” value is reported as “approximately 24 hours”. Also, the IC50 worked out at 1.57 ± 1.52 nM against VEGFR2, 6.01 ± 1.56 nM against MER and 306 ± 1.37 nM on TYRO3. In data set [1], this compound had a fraction unbound at 16 h, 10 μmol/L of 0.003. Further, the “M1 (CD163-negative) to M2 (CD163-positive) ratio” value in data set [2] is given as “dose-dependent increases”. The Tumor growth inhibition in the data set with SNU-5 tumors (3 mg/kg/day) is recorded as 54.2%; in the data set on SNU-5 tumors (10 mg/kg/day) it was 94.7%.

As a reminder, the IC50 is the midpoint of a concentration-inhibition curve. Usually fraction unbound stands for free concentration divided by total concentration.

The values above are taken from article PMC9890135 (Molecular Cancer Therapeutics, 2022).
